The results in this text go back to ChEMBL document CHEMBL2390871, “Exploring the anticancer potential of pyrazolo[1,2-a]benzo[1,2,3,4]tetrazin-3-one derivatives: the effect on apoptosis induction, cell cycle and proliferation” (Eur J Med Chem, 2013).

The subject of assay [1] is HeLa. As to the kind of experiment: Cell cycle arrest in human HeLa cells assessed as accumulation at G1 phase at 5 to 50 uM after 72 hrs by propidium iodide staining-based FACS analysis. The assay is classed as functional. The gist of the method: (§1)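 HeLa cells (1 × 10⁶) exposed 72 h to 5, 10, 25 or 50 µM of each compound. Cells were washed, trypsinized, fixed in chilled 70% ethanol on ice for more than 2 h, and stained with propidium iodide for 15 min at 37 °C in the dark. Cell-cycle phase distribution was read by flow cytometry against untreated control cells.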
In general terms: Flow cytometry measures light scatter and fluorescence of single cells or particles in a stream.

The test system of assay [2] is HeLa. Kind of assay: Cell cycle arrest in human HeLa cells assessed as accumulation at sub-G0/G1 phase at 5 to 50 uM after 72 hrs by propidium iodide staining-based FACS analysis. It is filed as functional. A digest of the protocol: as §1
Assay [3] relates to HeLa. As to the kind of experiment: Induction of mitochondrial membrane depolarization in human HeLa cells at 1 uM after overnight incubation by FACS analysis. The assay is classed as functional, cell-based. The gist of the method:
(§2)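 HeLa cells (175,000/well) were incubated overnight with serial drug concentrations. They were washed with PBS, incubated 30 min at 37 °C in Krebs Ringer buffered saline, detached, and collected in buffer with 1% FCS. At least 2 × 10⁴ cells were analysed by flow cytometry, with the TMRM signal read on FL2. Depolarization was gated on cells treated overnight with staurosporine as positive control, and the untreated-cell signal was subtracted. Triplicates, replicated twice.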

Another assay relates to T47D. As to the kind of experiment: Cytotoxicity against human T47D cells assessed as growth at 10 uM after 48 hrs by sulforhodamine B assay. The assay is classed as functional. The following applies: read-out: Activity. A digest of the protocol:
(§3)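 NCI-60 one-dose screen at 10 µM. Cells in RPMI 1640 with 5% FBS and 2 mM L-glutamine were plated at 5000–40,000/well and preincubated 24 h. Drug was then applied for 48 h at 37 °C, 5% CO₂. Adherent cells were fixed with cold TCA (10% final) and stained with SRB. Growth % is relative to the no-drug control and the time-zero cell number; negative values indicate lethality.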
(The SRB assay estimates cell density from bound dye.)

The next assay concerns PC-3. As to the kind of experiment: Cytotoxicity against human PC3 cells assessed as growth at 10 uM after 48 hrs by sulforhodamine B assay. It is filed as functional. The following applies: PC-3, 48 h, read-out: Activity. The gist of the method: as §3
The subject of another assay is UO-31. As to the kind of experiment: Cytotoxicity against human UO31 cells assessed as growth at 10 uM after 48 hrs by sulforhodamine B assay. It is filed as functional. Particulars: UO-31, 48 h, read-out: Activity. The gist of the method:
as §3

Another assay deals with SK-MEL-2. As to the kind of experiment: Cytotoxicity against human SK-MEL-2 cells assessed as growth at 10 uM after 48 hrs by sulforhodamine B assay. The assay is classed as functional. Particulars: SK-MEL-2, 48 h, read-out: Activity. A digest of the protocol: as §3
The test system of the next assay is SNB-75. Kind of assay: Cytotoxicity against human SNB75 cells assessed as growth at 10 uM after 48 hrs by sulforhodamine B assay. The assay is classed as functional. Particulars: SNB-75, 48 h, read-out: Activity. A digest of the protocol: as §3
The next assay relates to SW-620. As to the kind of experiment: Cytotoxicity against human SW620 cells assessed as growth at 10 uM after 48 hrs by sulforhodamine B assay. It is filed as functional. The following applies: SW-620, 48 h, read-out: Activity. A digest of the protocol: as §3
The next assay deals with COLO 205. As to the kind of experiment: Cytotoxicity against human COLO205 cells assessed as growth at 10 uM after 48 hrs by sulforhodamine B assay. The assay is classed as functional. Particulars: COLO 205, 48 h, read-out: Activity. The gist of the method:
as §3

The subject of another assay is NCI-H522. As to the kind of experiment: Cytotoxicity against human NCI-H522 cells assessed as growth at 10 uM after 48 hrs by sulforhodamine B assay. The assay is classed as functional. Particulars: NCI-H522, 48 h, read-out: Activity. The gist of the method: as §3
The subject of another assay is HOP-92. Kind of assay: Cytotoxicity against human HOP92 cells assessed as growth at 10 uM after 48 hrs by sulforhodamine B assay. It is filed as functional. The following applies: HOP-92, 48 h, read-out: Activity. The gist of the method: as §3
Another assay has as its system MOLT-4. Kind of assay: Cytotoxicity against human MOLT4 cells assessed as growth at 10 uM after 48 hrs by sulforhodamine B assay. It is filed as functional. The following applies: MOLT-4, 48 h, read-out: Activity. A digest of the protocol:
as §3

Assay [4] in a line: Cytotoxicity against human LAN5 cells after overnight incubation by MTT assay. It is filed as functional, cell-based. Particulars: LA-N-5. A digest of the protocol:
(§4)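 MTT (5 mg/ml) was added for 3 h at 37 °C, formazan dissolved in DMSO, and absorbance read at 540 nm. Viability is relative to untreated cells (100%), fitted to a four-parameter Hill equation. IC50 is 50% formazan formation versus drug-free control. Triplicates, at least three independent experiments.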

A further assay concerns CCRF-CEM. As to the kind of experiment: Cytotoxicity against human CCRF-CEM cells assessed as growth at 10 uM after 48 hrs by sulforhodamine B assay. Particulars: read-out: Activity. The assay is classed as functional. A digest of the protocol: as §3
The nature of assay [5]: Cytotoxicity against human 16HBE cells after overnight incubation by MTT assay. The assay is classed as functional, cell-based. The following applies: 16HBE14o-. A digest of the protocol:
as §4

In the next assay the test system is MCF7. Kind of assay: Cytotoxicity against human MCF7 cells after overnight incubation by MTT assay. It is filed as functional, cell-based. A digest of the protocol:
as §4
(In general: Tetrazolium assays rely on reduction of a dye to a coloured formazan, in cell work by metabolically active cells.)

The subject of the next assay is Caco-2. As to the kind of experiment: Cytotoxicity against human Caco2 cells after overnight incubation by MTT assay. It is filed as functional, cell-based. A digest of the protocol: as §4
Assay [6] concerns HeLa. As to the kind of experiment: Cytotoxicity against human HeLa cells after overnight incubation by MTT assay. It is filed as functional, cell-based. The gist of the method: as §4
The next assay deals with NCI-H292. Kind of assay: Cytotoxicity against human NCI-H292 cells after overnight incubation by MTT assay. It is filed as functional, cell-based. The gist of the method: as §4
For assay [7], the system named is HeLa. Kind of assay: Induction of mitochondrial membrane depolarization in human HeLa cells at 3 to 8 uM after overnight incubation by FACS analysis. The assay is classed as functional, cell-based. A digest of the protocol: as §2
Assay [8] deals with HeLa. As to the kind of experiment: Induction of mitochondrial membrane depolarization in human HeLa cells after overnight incubation by FACS analysis. It is filed as functional, cell-based. The gist of the method: as §2
For assay [9], the system named is HeLa. Kind of assay: Induction of mitochondrial membrane depolarization in human HeLa cells at < 10 uM after overnight incubation by FACS analysis. It is filed as functional, cell-based. A digest of the protocol: as §2
In assay [10] the test system is HeLa. As to the kind of experiment: Cell cycle arrest in human HeLa cells assessed as accumulation at S phase at 50 uM after 72 hrs by propidium iodide staining-based FACS analysis. It is filed as functional. The gist of the method:
as §1

In assay [11] the test system is HeLa. Kind of assay: Cell cycle arrest in human HeLa cells assessed as accumulation at sub-G0/G1 phase at 50 uM after 72 hrs by propidium iodide staining-based FACS analysis. The assay is classed as functional. The gist of the method: as §1
For assay [12], the system named is HeLa. As to the kind of experiment: Induction of mitochondrial membrane depolarization in human HeLa cells at 3 to 4 uM after overnight incubation by FACS analysis. It is filed as functional, cell-based. A digest of the protocol: as §2
Another assay concerns IGROV-1. Kind of assay: Cytotoxicity against human IGROV1 cells assessed as growth at 10 uM after 48 hrs by sulforhodamine B assay. The assay is classed as functional. The following applies: IGROV-1, 48 h, read-out: Activity. The gist of the method:
as §3

Structures are written as SMILES. The source made the active and inactive calls. No cut-off for these calls is given here.

As for `Cc1cc(=O)n2nnc3cc(C(F)(F)F)ccc3n12`, the Activity in the assay with HeLa [1] is given as -12%; in the assay with HeLa [2] it was 7.2%. Further, the result with HeLa [3] was Active. For the same compound, the growth at 10 µM with T47D is 115%; in the assay on PC-3, 101%; in the assay with UO-31, 84%; in the assay on SK-MEL-2, 99%; in the assay on SNB-75 it was 116%; in the assay on SW-620 it was 118%. The growth at 10 µM in the assay with COLO 205 came out at 108%; in the assay on NCI-H522, 97%; in the assay on HOP-92 it was 94%; with MOLT-4, 91%; in the assay with CCRF-CEM, 103%. Moreover, the IC50 is 15.1 µM in assay [4]; 30.9 µM in assay [5]; greater than 100 µM in the assay with MCF7; greater than 100 µM in the assay with Caco-2; greater than 100 µM in the assay with HeLa [6]; greater than 100 µM with NCI-H292.
In the case of `Cc1ccc2c(c1)nnn1c(=O)cc(C)n21`, the outcome in the assay with HeLa [7] was Active. Moreover, the IC50 in assay [4] was determined as 93.3 µM; in assay [5] it was 36.3 µM; with MCF7 it was 42.6 µM; in the assay on Caco-2, 50.2 µM; with HeLa [6], 15.4 µM; in the assay on NCI-H292 it was 25.1 µM.
On to `Cc1cc(=O)n2nnc3cc(Cl)ccc3n12`, for which the EC50 in the assay on HeLa [8] amounted to 5 µM. For the same compound, the IC50 in [4] is 31.6 µM; in [5], 17.7 µM; in the assay on MCF7, 20.5 µM; in the assay on Caco-2, 24 µM; in the assay with HeLa [6], 14.8 µM; in the assay on NCI-H292 it was 23.4 µM.
Consider `Cc1cc(=O)n2nnc3cc(C#N)ccc3n12`, for which the result in the assay with HeLa [9] was Active. The growth at 10 µM in the assay on T47D came out at 91%; with PC-3 it was 101%; with UO-31, 105%; with SK-MEL-2, 99%; in the assay on SNB-75 it was 96%; in the assay with SW-620, 110%. In addition, the growth at 10 µM with COLO 205 turned out to be 104%; in the assay with NCI-H522 it was 97%; in the assay on HOP-92, 103%; in the assay on MOLT-4, 95%; in the assay on CCRF-CEM, 100%. The IC50 is 28.2 µM in assay [4]; 46.7 µM in assay [5]; 35.9 µM in the assay with MCF7; 37.1 µM in the assay on Caco-2; 27 µM in the assay with HeLa [6]; 43.6 µM in the assay on NCI-H292.
For the compound `Cc1cc2nnn3c(=O)cc(C)n3c2cc1C`, the Activity in the assay with HeLa [10] stood at 10%; in the assay on HeLa [11] it was 18%. For the same compound, the outcome in the assay with HeLa [12] was Active. For the same compound, the growth at 10 µM in the assay on T47D is 97%; in the assay with PC-3, 100%; in the assay on UO-31, 84%; with IGROV-1, 91%; in the assay with SK-MEL-2, 96%; in the assay on SNB-75 it was 89%. In addition, the growth at 10 µM in the assay with SW-620 was 94%; in the assay with COLO 205, 66%; in the assay with NCI-H522, 97%; with HOP-92, 93%; in the assay with MOLT-4, 82%; in the assay with CCRF-CEM, 19%. The IC50 in assay [4] turned out to be 95.5 µM; in [5] it was 38.9 µM; in the assay with MCF7, 46.7 µM; in the assay with Caco-2, 46.8 µM; with HeLa [6], 13.2 µM; in the assay with NCI-H292 it was 23.4 µM.
Consider `Cc1cc(=O)n2nnc3ccc(Cl)cc3n12`, for which the IC50 amounted to 48.9 µM in [4]; 27.5 µM in assay [5]; 29.5 µM with MCF7; 34.6 µM in the assay with Caco-2; 15.8 µM in the assay with HeLa [6]; 25.1 µM in the assay on NCI-H292.
As for `Cc1cc(=O)n2nnc3cc(Cl)c(Cl)cc3n12`, the Activity with HeLa [10] was 19.4%; in the assay on HeLa [11], 25.4%. Besides, a half-maximal response in the assay on HeLa [8] (EC50) required 3 µM. Moreover, the growth at 10 µM worked out at 76% in the assay on T47D; 94% with PC-3; 81% with UO-31; 102% with SK-MEL-2; 96% in the assay with SNB-75; 23% with SW-620. Further, the growth at 10 µM was -64% in the assay with COLO 205; 54% with NCI-H522; 101% in the assay on HOP-92; 59% in the assay with MOLT-4; 23% in the assay on CCRF-CEM. Besides, the IC50 amounted to 25.7 µM in assay [4]; 13.5 µM in assay [5]; 13.9 µM in the assay on MCF7; 25.7 µM with Caco-2; 14.8 µM with HeLa [6]; 28.2 µM in the assay on NCI-H292.

The term IC50 denotes the point on the concentration scale where inhibition reaches its midpoint. Low values mean higher potency, high ones lower potency. Broadly, the EC50 is the concentration that produces a half-maximal response.
